pIC50: −log10 of the molar value.
Assays:
Type in all cases: functional, cell-based
A549 = experiment: Cytotoxicity against human A549 cells by SRB assay
In short: (§1)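 Sulforhodamine B (SRB) assay against cultured human cancer cell lines, run at the Korea Research Institute of Chemical Technology. Cytotoxicity is reported as IC50 in µM.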

SK-OV-3 = experiment: Cytotoxicity against human SKOV3 cells by SRB assay; in short: as §1
SK-MEL-2 = experiment: Cytotoxicity against human SK-MEL-2 cells by SRB assay; in short: as §1
HCT-15 = experiment: Cytotoxicity against human HCT15 cells by SRB assay; in short: as §1

Row | Structure (SMILES) | pIC50 (A549) | pIC50 (SK-OV-3) | pIC50 (SK-MEL-2) | pIC50 (HCT-15)
1 | C[C@@]12CCC[C@@](C)(C(=O)O)[C@H]1[C@H](O)[C@H](O)[C@@]13C[C@H](CC[C@@H]21)[C@](O)(CO)C3 | < 4.52 | < 4.52 | < 4.52 | < 4.52
2 | C[C@@]12CCC[C@@](C)(C(=O)O)[C@H]1[C@H](O)[C@H](O)[C@@]13C[C@H](CC[C@@H]21)[C@@](O)(CO)C3 | < 4.52 | < 4.52 | < 4.52 | < 4.52
3 | C[C@]12CCC[C@@]3(C)C(=O)O[C@@H]([C@H](O)[C@@]45C[C@H](CC[C@@H]14)[C@](O)(CO)C5)[C@@H]23 | < 4.52 | < 4.52 | < 4.52 | < 4.52
4 | COc1cccc2c1C(=O)c1c(O)c3c(c(O)c1C2=O)C[C@@](O)(C(=O)CO)C[C@@H]3O[C@H]1C[C@H](N)[C@H](O)[C@H](C)O1 [DOXORUBICIN] | – | 7.25 | 6.93 | 6.79
5 | C=C1C[C@]23C[C@@H]1CC[C@H]2[C@]1(C)CCC[C@@](C)(C(=O)O[C@@H]2O[C@H](CO)[C@@H](O)[C@H](O)[C@H]2O)[C@H]1C[C@@H]3O [PHARBOSIDE A] | < 4.52 | < 4.52 | < 4.52 | < 4.52
6 | C=C1C[C@]23C[C@@H]1CC[C@H]2[C@]1(C)CCC[C@@](C)(C(=O)O[C@@H]2O[C@H](CO)[C@@H](O)[C@H](O)[C@H]2O)[C@H]1C[C@H]3O [PHARBOSIDE B] | < 4.52 | < 4.52 | < 4.52 | < 4.52
7 | COC(=O)[C@]1(C)CCC[C@@]2(C)[C@@H]3CC[C@H]4C[C@]3(C[C@@]4(CO)O[C@@H]3O[C@H](CO)[C@@H](O)[C@H](O)[C@H]3O)[C@@H](O)[C@@H](O)[C@@H]21 [PHARBOSIDE C] | < 4.52 | < 4.52 | < 4.52 | < 4.52
8 | C[C@@]12CCC[C@@](C)(C(=O)O[C@@H]3O[C@H](CO)[C@@H](O)[C@H](O)[C@H]3O)[C@H]1[C@H](O)[C@H](O)[C@@]13C[C@H](CC[C@@H]21)[C@](O)(CO)C3 [PHARBOSIDE D] | 4.60 | 4.54 | 4.84 | 4.76
9 | C[C@@]12CCC[C@@](C)(C(=O)O)[C@H]1[C@H](O)[C@H](O)[C@@]13C[C@H](CC[C@@H]21)[C@](O)(CO[C@@H]1O[C@H](CO)[C@@H](O)[C@H](O)[C@H]1O)C3 [PHARBOSIDE E] | 4.63 | 4.86 | 4.82 | 4.66
10 | C[C@@]12CCC[C@@](C)(C(=O)O)[C@H]1[C@H](O)[C@H](O)[C@@]13C[C@H](CC[C@@H]21)[C@](CO)(O[C@@H]1O[C@H](CO)[C@@H](O)[C@H](O)[C@H]1O)C3 [PHARBOSIDE F] | < 4.52 | < 4.52 | < 4.52 | < 4.52
11 | C=C1C[C@]23C[C@@H]1CC[C@H]2[C@]1(C)CCC[C@@](C)(C(=O)O[C@@H]2O[C@H](CO)[C@@H](O)[C@H](O)[C@H]2O)C1[C@@H]3C=O (stereo partly drawn) [PHARBOSIDE G] | < 4.52 | < 4.52 | < 4.52 | < 4.52
